Screening results as filed in PubChem.
MrgX1 ag: activates human MrgX1 receptor signaling | B-score at 10 µM | 310,000 tested, 0.44% active | AID 588627 | MrgX1-HEK293 cells, Fluo-4 calcium fluorescence, agonist mode; hits give high values;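 active means calcium response B-score plate-corrected fluorescence ratio at least 3 library SD, with starting fluorescence B-score inside 5 SD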
Target sequence (Q96LB2 whole entry, looked up): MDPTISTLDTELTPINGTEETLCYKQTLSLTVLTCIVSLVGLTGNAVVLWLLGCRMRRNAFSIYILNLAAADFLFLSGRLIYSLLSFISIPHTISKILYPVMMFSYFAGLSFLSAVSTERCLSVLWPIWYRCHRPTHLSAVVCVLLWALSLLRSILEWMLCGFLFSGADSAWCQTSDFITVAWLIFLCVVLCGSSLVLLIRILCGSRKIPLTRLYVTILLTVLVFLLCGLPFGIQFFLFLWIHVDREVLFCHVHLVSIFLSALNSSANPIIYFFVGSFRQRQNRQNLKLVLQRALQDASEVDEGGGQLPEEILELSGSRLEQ
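Test system: Stable human MrgX1 HEK293 cell line | Schedule: Overnight plating before 1 h dye loading | Read-out basis: Baseline-normalised fluorescence change ratio, B-scored | Detection: Kinetic calcium dye fluorescence, Fluo-4 NW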
MrgX1 antag: human MrgX1 receptor antagonism, primary screen; Q96LB2; MRGX1-HEK293 calcium flux, Fluo-4, BAM8-22 antagonism; hits give low values; B-score at 10 µM; 310,000 tested, 1.3% active;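 active means calcium-response B-score plate-corrected more than 3 library SD below zero, starting fluorescence within 5 deviations, no agonist response on first addition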;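 further: peak minus trough fluorescence over baseline after final BAM8-22 challenge near maximal dose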
MrgX1 allo act: allosterically activates human MrgX1 receptor signaling; MrgX1-HEK293, Fluo-4 calcium flux, FDSS; hits give high values; B-score at 10 µM; 310,000 tested, 0.63% active;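 active means plate-corrected calcium response at least 3 library SD above typical, normal starting fluorescence, not activating the receptor alone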;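 further: compound read alongside a low EC10 to EC30 dose of BAM8-22 agonist; peak minus trough fluorescence over baseline measured at the second addition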
RGS4 block: human RGS4 inhibition. HEK293 M3R/RGS4 inducible, Fluo-4 calcium flux; hits give high values; triggered by carbachol at its EC20. B-score at 10 µM. 310,000 tested, 0.45% active;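 active means B-score, a plate-corrected calcium signal, over three deviations above library mean, with baseline fluorescence within five deviations of library mean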;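 further: RGS4 expression induced by doxycycline in cells with stable M3 receptor; B-score is computed from the integrated fluorescence ratio over baseline after carbachol; higher B-score means a larger calcium signal and so more RGS4 inhibition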
Target sequence (P49798 whole entry, looked up): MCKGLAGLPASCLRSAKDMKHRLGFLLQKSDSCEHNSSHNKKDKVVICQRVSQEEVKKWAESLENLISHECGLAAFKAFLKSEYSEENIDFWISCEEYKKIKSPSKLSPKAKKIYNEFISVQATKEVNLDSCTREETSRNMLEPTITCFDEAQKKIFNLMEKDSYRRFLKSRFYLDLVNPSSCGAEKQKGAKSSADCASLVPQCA
RGS4 act: potentiators or activators of RGS4; HEK293 M3R/inducible RGS4, carbachol calcium flux Fluo4; hits give low values; B-score at 10 µM; 310,000 tested, 0.92% active; AID 463111;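 active means B-score of the integrated calcium signal more than 4 SD below the library mean, with starting fluorescence not abnormally high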;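 further: negative B-score means reduced calcium response which marks RGS4 activation or potentiation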
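System: HEK293 FlpIn-TREx cells, stable M3R, doxycycline-inducible RGS4. Timing: overnight RGS4 induction, 30 min dye load 37 °C, 20 min compound RT. Also added: carbachol, ECmax concentration. Measured by: Fluo4 fluorescence kinetic imaging of calcium. Evaluation: integrated calcium ratio converted to B score.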
MrgX1 antag conf: confirmation of human MrgX1 receptor antagonists | shares compounds with MrgX1 antag | MrgX1-HEK293, BAM8-22 calcium flux, Fluo-4; hits give low values | remaining BAM8-22 calcium response % of control (hits give low values), % at 10 µM | 2,300 tested, 19% active | AID 602420;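 active means remaining agonist calcium response no higher than 100% minus 3 SD of agonist-only control wells, with starting fluorescence near control levels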;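 further: agonist BAM8-22 given at a near maximal EC90 to ECmax level; peak minus minimum fluorescence divided by baseline after agonist addition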
HEK293 Ca flux: counter-screen for MrgX1 antagonists: effect in parental HEK293 cells; shares compounds with MrgX1 antag; Fluo-4 calcium fluorescence, FDSS; fluorescence ratio F(max-min)/F0 at 10 µM; 4,000 tested, 2% active;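 active means duplicate-averaged calcium fluorescence ratio at least three times the standard deviation of buffer wells, a nonspecific response in parental cells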
HEK293 Ca counter: activity in parental HEK293 cells without MrgX1. AID 624114. fluorescence ratio F(max-min)/F0 at 10 µM. 4,000 tested, 0.4% active. parental HEK293 calcium flux, Fluo-4 fluorescence ratio; hits give high values. shares compounds with MrgX1 antag;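 active means calcium fluorescence ratio, averaged over duplicates, at least 3 SD of the buffer-well ratio, meaning a nonspecific response in receptor-free cells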;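 further: untransfected parental HEK293 lacking MrgX1 used as counterscreen for MrgX1 allosteric activators; fluorescence change taken during the second addition on a kinetic imager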
HEK293 Ca cntr2: MrgX1 activator counter-screen hit in parental HEK293 cells. shares compounds with MrgX1 antag. Fluo-4 calcium fluorescence (FDSS); hits give high values. fluorescence ratio F(max-min)/F0 at 10 µM. 4,000 tested, 8.7% active. AID 624115;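 active means calcium fluorescence ratio at least three times the spread of buffer wells, meaning a non-specific response in parental cells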
* = called active by the depositor. Only some compounds are listed: those with a hit (about 3.5% of all), similar ones and a draw of the others.

Screening CN(C)CCN(C(=O)COc1ccc(Cl)cc1)c1nc2cc3c(cc2s1)OCO3 returned MrgX1 ag inactive, MrgX1 antag inactive, MrgX1 allo act inactive, RGS4 block inactive and RGS4 act inactive.
For CC(C)Nc1ccc(Nc2ccccc2)cc1 the results were MrgX1 ag inactive, MrgX1 antag -5.14*, MrgX1 allo act inactive, MrgX1 antag conf inactive, HEK293 Ca flux inactive, HEK293 Ca counter inactive and HEK293 Ca cntr2 inactive.
`CCCCn1c(O)c(C(C)=NCc2cc(OC)cc(OC)c2)c(=O)[nH]c1=O` gave MrgX1 ag inactive, MrgX1 antag -6.75*, MrgX1 allo act inactive, RGS4 block inactive, RGS4 act inactive, MrgX1 antag conf inactive, HEK293 Ca flux inactive, HEK293 Ca counter inactive and HEK293 Ca cntr2 inactive.
For CCCCCn1c(=O)c(C(=O)Nc2ccccc2)c(O)c2ccccc21 the results were MrgX1 ag inactive, MrgX1 antag inactive, MrgX1 allo act inactive, RGS4 block inactive and RGS4 act inactive.
Screening Cc1nc2ccccc2c(=O)n1-c1ccc(-c2ccccc2)cc1 returned MrgX1 ag inactive, MrgX1 antag inactive, MrgX1 allo act inactive, RGS4 block inactive and RGS4 act inactive.
`CCOC(=O)C1SC2(C(F)(F)F)CC1(O)c1c(C)cc(C)nc1O2` (stereo not drawn) gave MrgX1 ag inactive, MrgX1 antag -7.82*, MrgX1 allo act inactive, RGS4 block inactive, RGS4 act inactive, MrgX1 antag conf inactive, HEK293 Ca flux inactive, HEK293 Ca counter inactive and HEK293 Ca cntr2 inactive.
For Cc1ccc(-c2nc3ccccc3c(=O)n2-c2cc(C)ccn2)cc1 the results were MrgX1 ag inactive, MrgX1 antag inactive, MrgX1 allo act inactive, RGS4 block inactive and RGS4 act inactive.
For CC(C)CC1C(C#N)=C(N)Oc2c1c(=O)oc1ccccc21 (stereo not drawn) the results were MrgX1 ag inactive, MrgX1 antag -6.3*, MrgX1 allo act inactive, RGS4 block inactive, RGS4 act inactive, MrgX1 antag conf inactive, HEK293 Ca flux inactive, HEK293 Ca counter inactive and HEK293 Ca cntr2 inactive.
`Cc1cc(N2CCCCC2)ccc1C=C1C(=O)N(C)C(=S)N(C)C1=O` gave MrgX1 ag inactive, MrgX1 antag inactive, MrgX1 allo act inactive, RGS4 block inactive and RGS4 act inactive.
`O=C(O)C1CN2CCC1CC2` (stereo not drawn) gave MrgX1 ag inactive, MrgX1 antag -8.04*, MrgX1 allo act inactive, RGS4 block inactive, RGS4 act inactive, MrgX1 antag conf inactive, HEK293 Ca flux inactive, HEK293 Ca counter inactive and HEK293 Ca cntr2 inactive.
Screening COc1ccccc1CN1CCN(Cc2ccc(Cl)cc2)CC1 returned MrgX1 ag inactive, MrgX1 antag -5.27*, MrgX1 allo act inactive, RGS4 block inactive, RGS4 act inactive, MrgX1 antag conf inactive, HEK293 Ca flux inactive, HEK293 Ca counter inactive and HEK293 Ca cntr2 inactive.
For COc1cccc(-n2c(/C=C/c3ccc(O)c(O)c3)nc3ccccc3c2=O)c1 the results were MrgX1 ag inactive, MrgX1 antag -5.72*, MrgX1 allo act inactive, RGS4 block inactive, RGS4 act inactive, MrgX1 antag conf inactive, HEK293 Ca flux inactive, HEK293 Ca counter inactive and HEK293 Ca cntr2 inactive.
For CN1CCN(Cc2cc3c(cc2[N+](=O)[O-])OCO3)CC1 the results were MrgX1 ag inactive, MrgX1 antag inactive, MrgX1 allo act inactive, RGS4 block inactive and RGS4 act inactive.
`CCCCCn1c(=O)c(C(=O)Nc2cccc(C)c2)c(O)c2ccccc21` gave MrgX1 ag inactive, MrgX1 antag -5.21*, MrgX1 allo act inactive, RGS4 block inactive, RGS4 act inactive, MrgX1 antag conf inactive, HEK293 Ca flux 0.792*, HEK293 Ca counter inactive and HEK293 Ca cntr2 inactive.
Screening CCN1C[C@]2(CO)CC[C@H](OC)[C@@]34C5C[C@H]6[C@H](OC)C5[C@](O)(C[C@H]6OC)[C@@](O)(C(OC)C23)[C@@H]14 (stereo partly drawn) returned MrgX1 ag inactive, MrgX1 antag -4.64*, MrgX1 allo act inactive, RGS4 block inactive, RGS4 act inactive, MrgX1 antag conf inactive, HEK293 Ca flux inactive, HEK293 Ca counter inactive and HEK293 Ca cntr2 inactive.
`Cc1c(C(c2ccc(Br)cc2)c2c(O)c3ccccc3oc2=O)c(=O)n(-c2ccccc2)n1C` (stereo not drawn) gave MrgX1 ag inactive, MrgX1 antag inactive, MrgX1 allo act inactive, RGS4 block inactive and RGS4 act inactive.
Screening CN1CCc2nc3sc(C(=O)NC4CC4)c(N)c3cc2C1 returned MrgX1 ag inactive, MrgX1 antag -6.61*, MrgX1 allo act inactive, RGS4 block inactive, RGS4 act inactive, MrgX1 antag conf inactive, HEK293 Ca flux inactive, HEK293 Ca counter inactive and HEK293 Ca cntr2 inactive.
`O=C(O)Cn1cc(/C=C2\C(=O)NC(=O)N(c3ccc(Cl)cc3)C2=O)c2ccccc21` gave MrgX1 ag inactive, MrgX1 antag inactive, MrgX1 allo act inactive, RGS4 block inactive and RGS4 act inactive.
